Test results from ChEMBL document CHEMBL4354843, “Structure-Based Design of a Potent and Selective Covalent Inhibitor for SRC Kinase That Targets a P-Loop Cysteine” (J Med Chem, 2020).

Experiments:
[1] = target: Calcium/calmodulin-dependent protein kinase kinase 1 (Homo sapiens) (UniProt Q8N5S9); assay: Binding affinity to wild-type human partial length CAMKK1 (R65 to E414 residues) expressed in bacterial expression system assessed as residual binding level at 1 uM by Kinomescan method relative to control
Calcium/calmodulin-dependent protein kinase kinase 1 (Homo sapiens), sequence (Q8N5S9 whole entry, looked up, the tested form may be a part): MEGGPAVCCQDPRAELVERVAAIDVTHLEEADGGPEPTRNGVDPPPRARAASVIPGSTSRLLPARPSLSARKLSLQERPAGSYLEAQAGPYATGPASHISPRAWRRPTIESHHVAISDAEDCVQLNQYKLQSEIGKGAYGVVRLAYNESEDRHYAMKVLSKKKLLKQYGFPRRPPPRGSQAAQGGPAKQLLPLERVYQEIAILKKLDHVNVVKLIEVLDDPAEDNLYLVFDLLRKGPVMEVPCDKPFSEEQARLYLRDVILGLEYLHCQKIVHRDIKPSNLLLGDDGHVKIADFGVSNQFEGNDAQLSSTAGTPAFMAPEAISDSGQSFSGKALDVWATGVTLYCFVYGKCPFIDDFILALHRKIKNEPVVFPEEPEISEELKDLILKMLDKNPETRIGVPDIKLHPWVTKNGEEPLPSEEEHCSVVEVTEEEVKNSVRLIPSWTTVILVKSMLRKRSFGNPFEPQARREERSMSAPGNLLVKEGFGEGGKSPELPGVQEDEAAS

[2] = target: Calcium/calmodulin-dependent protein kinase type 1 (Homo sapiens) (UniProt Q14012); assay: Binding affinity to wild-type human full length CAMK1 (M1 to L370 residues) expressed in bacterial expression system assessed as residual binding level at 1 uM by Kinomescan method relative to control
Method in brief: (§1)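 Active-site-directed KinomeScan competition binding panel covering 468 kinases, compound tested at 1 μM. Each readout is the kinase signal remaining with compound, expressed as a percentage of the DMSO control. […]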

[3] = target: Cyclin-dependent kinase 9 (Homo sapiens) (UniProt P50750); assay: Binding affinity to wild-type human full length CDK9 (M1 to F372 residues) expressed in bacterial expression system assessed as residual binding level at 1 uM by Kinomescan method relative to control; method in brief: as §1
Cyclin-dependent kinase 9 (Homo sapiens), sequence (P50750 whole entry, the tested form may be a part): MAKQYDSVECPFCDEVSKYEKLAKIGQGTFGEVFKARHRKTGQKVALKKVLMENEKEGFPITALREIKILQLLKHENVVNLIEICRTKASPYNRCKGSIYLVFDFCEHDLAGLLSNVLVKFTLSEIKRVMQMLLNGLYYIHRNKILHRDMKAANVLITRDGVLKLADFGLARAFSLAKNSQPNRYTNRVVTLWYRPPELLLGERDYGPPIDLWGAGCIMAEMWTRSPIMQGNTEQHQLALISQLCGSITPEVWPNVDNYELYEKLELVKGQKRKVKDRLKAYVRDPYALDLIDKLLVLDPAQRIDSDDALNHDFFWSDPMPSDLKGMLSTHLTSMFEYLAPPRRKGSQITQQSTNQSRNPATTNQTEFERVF

[4] = target: Serine/threonine-protein kinase BRSK1 (Homo sapiens) (UniProt Q8TDC3); assay: Binding affinity to wild-type human partial length BRSK1 (M1 to E754 residues) expressed in bacterial expression system assessed as residual binding level at 1 uM by Kinomescan method relative to control
[5] = target: Casein kinase I isoform alpha-like (Homo sapiens) (UniProt Q8N752); assay: Binding affinity to wild-type human full length CSNK1A1L (M1 to N337 residues) expressed in bacterial expression system assessed as residual binding level at 1 uM by Kinomescan method relative to control; method in brief: as §1
[6] = target: SRSF protein kinase 1 (Homo sapiens) (UniProt Q96SB4); assay: Binding affinity to wild-type human full length SRPK1 (M1 to S655 residues) expressed in bacterial expression system assessed as residual binding level at 1 uM by Kinomescan method relative to control
Method in brief: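 Active site-directed binding assay (KinomeScan) run across a 468-kinase panel, with the test compound at 1 μM. The read-out is the remaining kinase signal in the presence of compound, expressed as a percentage of the DMSO control. Scores above 35% were taken as weak binding and were not reported.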

[7] = target: cGMP-dependent protein kinase 1 (Homo sapiens) (UniProt Q13976); assay: Binding affinity to wild-type human partial length PRKG1 (L339 to F686 residues) expressed in bacterial expression system assessed as residual binding level at 1 uM by Kinomescan method relative to control
[8] = target: Testis-specific serine/threonine-protein kinase 1 (Homo sapiens) (UniProt Q9BXA7); assay: Binding affinity to wild-type human full length TSSK1B (M1 to Q367 residues) expressed in bacterial expression system assessed as residual binding level at 1 uM by Kinomescan method relative to control
Testis-specific serine/threonine-protein kinase 1 (Homo sapiens), sequence (Q9BXA7 whole entry, the tested form may be a part): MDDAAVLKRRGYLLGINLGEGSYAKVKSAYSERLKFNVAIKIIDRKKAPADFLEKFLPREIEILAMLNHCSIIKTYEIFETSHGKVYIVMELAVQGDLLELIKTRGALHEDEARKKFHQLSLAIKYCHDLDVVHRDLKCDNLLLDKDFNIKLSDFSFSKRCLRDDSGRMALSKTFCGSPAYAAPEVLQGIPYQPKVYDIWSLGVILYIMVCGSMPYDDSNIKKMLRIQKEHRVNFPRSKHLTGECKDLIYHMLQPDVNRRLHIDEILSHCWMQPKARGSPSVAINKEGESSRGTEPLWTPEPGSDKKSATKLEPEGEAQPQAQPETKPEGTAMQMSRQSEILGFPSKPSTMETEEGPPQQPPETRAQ
Method in brief: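 KinomeScan, an active site-directed competition binding panel of 468 kinases. The test compound was at 1 μM. The readout is remaining kinase binding as a percentage of the DMSO control. Scores above 35% were treated as weak binding and not listed.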

[9] = target: Cyclin-dependent kinase 11A (Homo sapiens) (UniProt Q9UQ88); assay: Binding affinity to wild-type human partial length CDC2L2 (D391 to K730 residues) expressed in bacterial expression system assessed as residual binding level at 1 uM by Kinomescan method relative to control
Cyclin-dependent kinase 11A (Homo sapiens), sequence (Q9UQ88 whole entry, the tested form may be a part): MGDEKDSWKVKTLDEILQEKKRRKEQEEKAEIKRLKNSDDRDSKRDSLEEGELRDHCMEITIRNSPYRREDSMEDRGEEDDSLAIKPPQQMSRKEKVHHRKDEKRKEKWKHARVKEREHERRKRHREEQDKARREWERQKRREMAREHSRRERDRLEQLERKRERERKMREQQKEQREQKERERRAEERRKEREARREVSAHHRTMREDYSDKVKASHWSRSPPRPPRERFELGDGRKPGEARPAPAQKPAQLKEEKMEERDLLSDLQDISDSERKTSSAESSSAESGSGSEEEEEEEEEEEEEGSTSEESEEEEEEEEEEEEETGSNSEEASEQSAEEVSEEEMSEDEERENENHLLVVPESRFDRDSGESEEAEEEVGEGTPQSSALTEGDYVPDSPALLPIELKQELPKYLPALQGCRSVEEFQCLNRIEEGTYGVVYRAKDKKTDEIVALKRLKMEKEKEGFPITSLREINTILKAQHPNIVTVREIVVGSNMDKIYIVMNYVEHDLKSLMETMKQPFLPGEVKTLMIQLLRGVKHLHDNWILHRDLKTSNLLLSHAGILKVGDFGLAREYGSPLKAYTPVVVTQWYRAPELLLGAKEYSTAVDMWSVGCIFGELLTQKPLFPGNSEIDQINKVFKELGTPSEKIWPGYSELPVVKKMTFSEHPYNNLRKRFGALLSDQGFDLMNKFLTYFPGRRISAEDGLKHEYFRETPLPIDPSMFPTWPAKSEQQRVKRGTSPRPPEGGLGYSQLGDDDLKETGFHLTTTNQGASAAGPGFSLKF

[10] = target: Serine/threonine-protein kinase MRCK gamma (Homo sapiens) (UniProt Q6DT37); assay: Binding affinity to wild-type human partial length DMPK2 (S46 to S408 residues) expressed in bacterial expression system assessed as residual binding level at 1 uM by Kinomescan method relative to control
[11] = target: Serine/threonine-protein kinase Nek11 (Homo sapiens) (UniProt Q8NG66); assay: Binding affinity to wild-type human partial length NEK11 (M1 to E313 residues) expressed in mammalian expression system assessed as residual binding level at 1 uM by Kinomescan method relative to control
Method in brief: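 Active-site-directed competition binding panel of 468 kinases (KinomeScan), compound at 1 μM. The read-out is kinase remaining bound, given as a percentage of the DMSO control. […]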

[12] = target: Mitogen-activated protein kinase kinase kinase kinase 5 (Homo sapiens) (UniProt Q9Y4K4); assay: Binding affinity to wild-type human partial length MAP4K5 (M1 to P297 residues) expressed in bacterial expression system assessed as residual binding level at 1 uM by Kinomescan method relative to control
Mitogen-activated protein kinase kinase kinase kinase 5 (Homo sapiens), sequence (Q9Y4K4 whole entry, looked up, the tested form may be a part): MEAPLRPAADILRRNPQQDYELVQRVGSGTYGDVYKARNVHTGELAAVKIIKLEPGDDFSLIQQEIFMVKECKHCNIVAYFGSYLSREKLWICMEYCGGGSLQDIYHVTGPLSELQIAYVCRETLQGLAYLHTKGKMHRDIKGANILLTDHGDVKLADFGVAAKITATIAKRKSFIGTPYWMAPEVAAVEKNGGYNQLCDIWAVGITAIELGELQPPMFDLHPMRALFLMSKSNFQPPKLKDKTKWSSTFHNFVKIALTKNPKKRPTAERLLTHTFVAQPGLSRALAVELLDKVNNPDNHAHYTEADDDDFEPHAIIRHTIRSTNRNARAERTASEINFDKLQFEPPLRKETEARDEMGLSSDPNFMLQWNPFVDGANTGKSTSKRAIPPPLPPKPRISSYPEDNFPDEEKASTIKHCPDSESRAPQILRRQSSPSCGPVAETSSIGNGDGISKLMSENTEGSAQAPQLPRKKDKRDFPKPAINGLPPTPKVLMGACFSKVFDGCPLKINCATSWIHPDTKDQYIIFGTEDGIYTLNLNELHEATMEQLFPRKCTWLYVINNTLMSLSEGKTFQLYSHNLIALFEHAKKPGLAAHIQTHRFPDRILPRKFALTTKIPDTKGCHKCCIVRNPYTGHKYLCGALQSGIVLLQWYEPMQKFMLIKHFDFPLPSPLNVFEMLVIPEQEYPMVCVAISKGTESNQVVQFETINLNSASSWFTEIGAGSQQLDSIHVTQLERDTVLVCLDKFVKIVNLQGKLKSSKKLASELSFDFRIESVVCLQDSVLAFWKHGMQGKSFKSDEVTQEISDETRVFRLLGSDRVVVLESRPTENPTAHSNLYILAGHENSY

[13] = tested on: Proto-oncogene tyrosine-protein kinase receptor Ret (Homo sapiens), P07949 [M918T]; assay: Binding affinity to human partial length RET M918T mutant (E713 to D1014 residues) expressed in bacterial expression system assessed as residual binding level at 1 uM by Kinomescan method relative to control
Proto-oncogene tyrosine-protein kinase receptor Ret (Homo sapiens), P07949 [M918T], sequence (P07949 whole entry M918T, the tested form may be a part): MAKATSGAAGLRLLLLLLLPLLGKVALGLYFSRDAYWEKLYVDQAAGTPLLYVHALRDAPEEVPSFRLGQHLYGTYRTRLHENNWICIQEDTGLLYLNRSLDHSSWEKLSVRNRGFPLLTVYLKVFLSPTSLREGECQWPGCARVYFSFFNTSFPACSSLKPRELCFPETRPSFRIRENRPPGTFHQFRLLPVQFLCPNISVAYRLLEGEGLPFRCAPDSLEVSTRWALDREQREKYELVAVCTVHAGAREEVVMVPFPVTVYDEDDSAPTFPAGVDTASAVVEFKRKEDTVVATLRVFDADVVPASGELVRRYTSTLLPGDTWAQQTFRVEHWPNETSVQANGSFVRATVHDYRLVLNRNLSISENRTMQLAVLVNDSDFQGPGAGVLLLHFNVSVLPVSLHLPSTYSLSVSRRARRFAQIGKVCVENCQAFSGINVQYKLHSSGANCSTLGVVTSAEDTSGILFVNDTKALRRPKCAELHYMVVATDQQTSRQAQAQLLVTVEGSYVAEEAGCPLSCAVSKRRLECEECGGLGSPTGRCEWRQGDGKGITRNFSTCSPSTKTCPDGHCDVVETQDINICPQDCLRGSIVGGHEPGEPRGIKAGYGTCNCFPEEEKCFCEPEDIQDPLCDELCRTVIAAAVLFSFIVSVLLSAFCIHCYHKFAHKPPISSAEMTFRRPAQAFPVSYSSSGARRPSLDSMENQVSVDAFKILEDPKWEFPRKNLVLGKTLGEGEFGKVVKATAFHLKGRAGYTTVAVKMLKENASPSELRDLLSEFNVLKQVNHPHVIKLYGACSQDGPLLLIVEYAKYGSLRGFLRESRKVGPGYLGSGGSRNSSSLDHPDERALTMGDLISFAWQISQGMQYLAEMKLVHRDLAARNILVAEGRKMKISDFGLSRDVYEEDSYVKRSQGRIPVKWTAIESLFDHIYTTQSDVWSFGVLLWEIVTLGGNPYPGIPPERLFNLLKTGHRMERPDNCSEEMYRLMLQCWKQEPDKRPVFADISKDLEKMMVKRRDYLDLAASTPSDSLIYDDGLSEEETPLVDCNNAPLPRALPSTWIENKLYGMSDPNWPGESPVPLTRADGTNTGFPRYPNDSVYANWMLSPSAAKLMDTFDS
Method in brief: (§2)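 KinomeScan active site-directed competition binding panel (468 kinases), compound tested at 1 μM. Result expressed as remaining kinase signal versus DMSO control (percent of control).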

[14] = target: Serine/threonine-protein kinase 32B (Homo sapiens) (UniProt Q9NY57); assay: Binding affinity to wild-type human full length YANK2 (M1 to S414 residues) expressed in bacterial expression system assessed as residual binding level at 1 uM by Kinomescan method relative to control
Serine/threonine-protein kinase 32B (Homo sapiens), sequence (Q9NY57 whole entry, the tested form may be a part): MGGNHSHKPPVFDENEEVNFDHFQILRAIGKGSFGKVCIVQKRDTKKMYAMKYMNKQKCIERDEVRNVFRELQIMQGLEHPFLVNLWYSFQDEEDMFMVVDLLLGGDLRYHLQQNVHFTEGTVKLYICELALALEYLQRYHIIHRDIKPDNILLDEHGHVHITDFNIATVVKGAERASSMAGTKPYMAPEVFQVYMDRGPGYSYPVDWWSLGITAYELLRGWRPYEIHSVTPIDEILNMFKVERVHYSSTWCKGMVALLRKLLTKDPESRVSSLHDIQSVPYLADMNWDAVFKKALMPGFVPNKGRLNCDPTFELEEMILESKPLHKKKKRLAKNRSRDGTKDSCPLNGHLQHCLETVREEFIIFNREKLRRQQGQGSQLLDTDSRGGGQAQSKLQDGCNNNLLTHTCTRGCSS

[15] = target: Serine/threonine-protein kinase 32A (Homo sapiens) (UniProt Q8WU08); assay: Binding affinity to wild-type human full length YANK1 (M1 to L396 residues) expressed in mammalian expression system assessed as residual binding level at 1 uM by Kinomescan method relative to control
[16] = target: Mitogen-activated protein kinase kinase kinase 14 (Homo sapiens) (UniProt Q99558); assay: Binding affinity to wild-type human partial length NIK (L318 to P947 residues) expressed in mammalian expression system assessed as residual binding level at 1 uM by Kinomescan method relative to control
[17] = target: Death-associated protein kinase 2 (Homo sapiens) (UniProt Q9UIK4); assay: Binding affinity to wild-type human full length DAPK2 (M1 to S370 residues) expressed in bacterial expression system assessed as residual binding level at 1 uM by Kinomescan method relative to control; method in brief: as §1
[18] = target: SRSF protein kinase 2 (Homo sapiens) (UniProt P78362); assay: Binding affinity to wild-type human full length SRPK2 (M1 to S686 residues) expressed in bacterial expression system assessed as residual binding level at 1 uM by Kinomescan method relative to control
[19] = target: Focal adhesion kinase 1 (Homo sapiens) (UniProt Q05397); assay: Binding affinity to wild-type human partial length FAK (D402 to R696 residues) expressed in bacterial expression system assessed as residual binding level at 1 uM by Kinomescan method relative to control
[20] = tested on: Epidermal growth factor receptor (Homo sapiens), P00533 [G719S]; assay: Binding affinity to human partial length EGFR G719S mutant (R669 to V1011 residues) expressed in bacterial expression system assessed as residual binding level at 1 uM by Kinomescan method relative to control; method in brief: as §2
[21] = target: Phosphatidylinositol 5-phosphate 4-kinase type-2 gamma (Homo sapiens) (UniProt Q8TBX8); assay: Binding affinity to wild-type human partial length PIP5K2C (M1 to A421 residues) expressed in mammalian expression system assessed as residual binding level at 1 uM by Kinomescan method relative to control
Phosphatidylinositol 5-phosphate 4-kinase type-2 gamma (Homo sapiens), sequence (Q8TBX8 whole entry, the tested form may be a part): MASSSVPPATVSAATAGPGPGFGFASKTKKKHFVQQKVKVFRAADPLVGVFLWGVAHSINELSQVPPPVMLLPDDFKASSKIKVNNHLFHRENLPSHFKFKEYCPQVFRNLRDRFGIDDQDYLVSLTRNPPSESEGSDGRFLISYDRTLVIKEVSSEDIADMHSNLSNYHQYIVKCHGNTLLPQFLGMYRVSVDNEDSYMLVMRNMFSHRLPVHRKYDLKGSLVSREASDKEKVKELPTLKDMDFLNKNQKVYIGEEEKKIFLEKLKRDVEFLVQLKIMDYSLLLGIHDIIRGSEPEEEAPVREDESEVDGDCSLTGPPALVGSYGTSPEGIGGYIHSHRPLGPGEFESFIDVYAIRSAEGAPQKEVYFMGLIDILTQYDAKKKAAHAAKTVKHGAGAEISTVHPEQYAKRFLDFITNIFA

Measured: Activity

C=CC(=O)Nc1ccccc1Nc1nc(Nc2ccc(N3CCN(C)CC3)cc2)ncc1C(=O)Nc1c(C)cccc1Cl
87%: [13]
86%: [8]
95%: [20]
72%: [11]
100%: all other assays above
